Where a chain is given by its changes, count along the chain named.
How the values were obtained:
Details in all cases: stereoisomer not certain
OR2J1 (Homo sapiens) = molecular target: T1, OR2J1 (Homo sapiens) (UniProt Q9GZK6)
T1 sequence (whole entry): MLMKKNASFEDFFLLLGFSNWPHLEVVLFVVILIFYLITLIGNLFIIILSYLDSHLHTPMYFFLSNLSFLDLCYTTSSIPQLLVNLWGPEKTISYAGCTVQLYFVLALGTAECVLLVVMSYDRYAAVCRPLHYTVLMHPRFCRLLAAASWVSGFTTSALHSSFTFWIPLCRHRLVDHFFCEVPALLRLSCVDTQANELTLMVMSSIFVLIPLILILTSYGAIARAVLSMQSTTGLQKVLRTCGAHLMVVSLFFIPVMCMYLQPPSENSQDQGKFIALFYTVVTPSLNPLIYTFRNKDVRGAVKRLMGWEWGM
Summary of the method: (§1)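 Transient luciferase assays in mammalian cell lines were common, though methods varied by source. The values come from published papers and their supplementary material, with extra details from the original authors when needed. Responsive refers to a measured signal the original authors judged statistically different from baseline, and non-responsive (inactive) to the remainder.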

OR2J2 (Homo sapiens) = molecular target: T2, OR2J2 (Homo sapiens) (UniProt O76002)
T2 sequence (whole entry): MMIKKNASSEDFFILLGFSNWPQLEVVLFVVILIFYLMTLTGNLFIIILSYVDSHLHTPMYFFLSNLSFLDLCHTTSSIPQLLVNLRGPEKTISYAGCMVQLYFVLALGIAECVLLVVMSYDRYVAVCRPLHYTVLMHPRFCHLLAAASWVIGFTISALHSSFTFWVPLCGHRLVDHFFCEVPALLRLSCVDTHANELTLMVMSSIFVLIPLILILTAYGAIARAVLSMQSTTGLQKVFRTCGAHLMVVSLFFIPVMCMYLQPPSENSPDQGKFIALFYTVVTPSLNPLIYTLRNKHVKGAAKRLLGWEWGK
Summary of the method: as §1

OR2J3 (Homo sapiens) = molecular target: T3, OR2J3 (Homo sapiens) (UniProt O76001)
T3 sequence (whole entry): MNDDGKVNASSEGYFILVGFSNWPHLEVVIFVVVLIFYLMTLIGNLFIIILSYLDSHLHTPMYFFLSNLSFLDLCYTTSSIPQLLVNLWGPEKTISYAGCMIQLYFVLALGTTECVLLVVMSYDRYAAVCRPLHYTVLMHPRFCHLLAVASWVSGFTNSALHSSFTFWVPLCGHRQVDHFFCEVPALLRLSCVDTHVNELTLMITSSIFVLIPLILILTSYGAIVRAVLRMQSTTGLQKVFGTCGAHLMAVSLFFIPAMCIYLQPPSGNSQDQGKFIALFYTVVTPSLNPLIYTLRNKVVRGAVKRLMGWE
Summary of the method: as §1

OR2K2 (Homo sapiens) = molecular target: T4, OR2K2 (Homo sapiens) (UniProt Q8NGT1)
T4 sequence (whole entry): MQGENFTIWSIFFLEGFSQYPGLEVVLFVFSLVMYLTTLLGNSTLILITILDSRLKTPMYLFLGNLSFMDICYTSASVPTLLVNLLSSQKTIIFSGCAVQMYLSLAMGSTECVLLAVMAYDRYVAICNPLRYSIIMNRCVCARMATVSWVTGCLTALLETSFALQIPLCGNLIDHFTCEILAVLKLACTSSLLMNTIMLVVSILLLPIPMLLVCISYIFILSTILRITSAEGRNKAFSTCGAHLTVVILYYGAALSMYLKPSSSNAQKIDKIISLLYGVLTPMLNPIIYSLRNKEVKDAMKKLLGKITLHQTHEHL
Summary of the method: as §1

OR2L13 (Homo sapiens) = molecular target: T5, OR2L13 (Homo sapiens) (UniProt Q8N349)
T5 sequence (whole entry): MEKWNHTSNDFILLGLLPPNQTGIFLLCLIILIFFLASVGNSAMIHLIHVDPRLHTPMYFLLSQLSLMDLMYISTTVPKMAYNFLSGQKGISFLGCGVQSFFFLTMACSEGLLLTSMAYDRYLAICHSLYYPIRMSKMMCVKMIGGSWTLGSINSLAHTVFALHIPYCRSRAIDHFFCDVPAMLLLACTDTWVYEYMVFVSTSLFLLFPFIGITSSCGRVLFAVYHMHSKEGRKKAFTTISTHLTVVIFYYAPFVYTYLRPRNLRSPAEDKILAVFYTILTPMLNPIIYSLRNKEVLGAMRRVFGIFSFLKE
Summary of the method: as §1

OR2L3 (Homo sapiens) = molecular target: T6, OR2L3 (Homo sapiens) (UniProt Q8NG85)
T6 sequence (whole entry): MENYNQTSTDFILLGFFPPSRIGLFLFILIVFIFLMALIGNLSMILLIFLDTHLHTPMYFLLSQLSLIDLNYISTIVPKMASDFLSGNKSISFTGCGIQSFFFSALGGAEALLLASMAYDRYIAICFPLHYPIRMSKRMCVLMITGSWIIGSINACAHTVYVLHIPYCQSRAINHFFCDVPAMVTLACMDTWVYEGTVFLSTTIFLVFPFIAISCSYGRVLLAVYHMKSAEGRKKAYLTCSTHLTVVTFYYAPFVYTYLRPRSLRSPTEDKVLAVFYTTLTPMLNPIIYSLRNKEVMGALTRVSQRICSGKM
Summary of the method: as §1

OR2L5 (Homo sapiens) = molecular target: T7, OR2L5 (Homo sapiens) (UniProt Q8NG80)
T7 sequence (whole entry): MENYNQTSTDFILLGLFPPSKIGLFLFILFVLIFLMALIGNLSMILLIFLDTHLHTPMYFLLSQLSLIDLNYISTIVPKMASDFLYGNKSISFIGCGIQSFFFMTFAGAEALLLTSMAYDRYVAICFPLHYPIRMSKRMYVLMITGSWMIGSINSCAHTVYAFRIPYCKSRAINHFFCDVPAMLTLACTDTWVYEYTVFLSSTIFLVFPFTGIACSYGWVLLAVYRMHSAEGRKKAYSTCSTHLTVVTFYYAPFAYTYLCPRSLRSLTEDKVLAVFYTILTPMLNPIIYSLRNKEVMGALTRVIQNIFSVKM
Summary of the method: as §1

OR2L8 (Homo sapiens) = molecular target: T8, OR2L8 (Homo sapiens) (UniProt Q8NGY9)
T8 sequence (whole entry): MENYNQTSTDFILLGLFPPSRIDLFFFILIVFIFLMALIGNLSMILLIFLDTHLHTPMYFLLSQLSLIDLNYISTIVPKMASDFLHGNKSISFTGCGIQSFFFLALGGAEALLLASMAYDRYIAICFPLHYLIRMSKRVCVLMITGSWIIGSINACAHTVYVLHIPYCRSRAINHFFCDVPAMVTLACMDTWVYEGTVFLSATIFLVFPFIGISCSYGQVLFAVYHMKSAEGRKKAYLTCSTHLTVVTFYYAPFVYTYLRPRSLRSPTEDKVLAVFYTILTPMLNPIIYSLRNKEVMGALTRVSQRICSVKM
Summary of the method: as §1

OR2M2 (Homo sapiens) = molecular target: T9, OR2M2 (Homo sapiens) (UniProt Q96R28)
T9 sequence (whole entry): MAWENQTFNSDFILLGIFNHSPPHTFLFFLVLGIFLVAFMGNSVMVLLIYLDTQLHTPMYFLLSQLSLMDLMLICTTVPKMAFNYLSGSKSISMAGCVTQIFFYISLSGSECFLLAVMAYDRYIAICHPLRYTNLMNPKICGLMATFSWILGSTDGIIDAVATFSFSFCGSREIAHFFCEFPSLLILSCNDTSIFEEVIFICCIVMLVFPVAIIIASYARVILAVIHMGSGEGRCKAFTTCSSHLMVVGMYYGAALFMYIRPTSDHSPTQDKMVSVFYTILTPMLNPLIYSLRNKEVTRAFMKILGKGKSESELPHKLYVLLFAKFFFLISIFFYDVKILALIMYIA
Summary of the method: as §1

OR2M3 (Homo sapiens) = molecular target: T10, OR2M3 (Homo sapiens) (UniProt Q8NG83)
T10 sequence (whole entry): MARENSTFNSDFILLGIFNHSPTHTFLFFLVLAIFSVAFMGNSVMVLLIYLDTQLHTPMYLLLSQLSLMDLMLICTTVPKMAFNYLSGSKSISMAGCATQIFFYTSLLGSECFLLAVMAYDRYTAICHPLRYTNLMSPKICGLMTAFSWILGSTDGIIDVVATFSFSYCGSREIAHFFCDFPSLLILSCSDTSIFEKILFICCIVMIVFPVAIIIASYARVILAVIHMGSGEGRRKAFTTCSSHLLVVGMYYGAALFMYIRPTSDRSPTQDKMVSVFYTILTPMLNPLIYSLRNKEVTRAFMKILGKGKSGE
Summary of the method: as §1

OR2H2 = tested on: T11, OR2H2
T11 sequence (whole entry): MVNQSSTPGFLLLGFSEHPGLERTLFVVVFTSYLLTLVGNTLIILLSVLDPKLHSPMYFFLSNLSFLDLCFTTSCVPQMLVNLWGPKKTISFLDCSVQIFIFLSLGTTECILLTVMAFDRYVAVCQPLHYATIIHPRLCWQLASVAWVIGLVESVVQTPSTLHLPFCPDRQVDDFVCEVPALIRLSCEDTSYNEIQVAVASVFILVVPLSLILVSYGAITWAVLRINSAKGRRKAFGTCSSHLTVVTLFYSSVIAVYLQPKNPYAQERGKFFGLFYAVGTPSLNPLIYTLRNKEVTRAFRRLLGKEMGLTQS
Summary of the method: as §1

OR2J1 L14I V182A = tested on: T12, OR2J1 L14I V182A
T12 sequence (whole entry): T1 sequence (whole entry) with L14I, V182A
Summary of the method: as §1

OR2J3 = tested on: T13, OR2J3
T13 sequence (whole entry): T3 sequence (whole entry) with V228I, I261M
Summary of the method: as §1

OR2L2 (Homo sapiens) = molecular target: T14, OR2L2 (Homo sapiens) (UniProt Q8NH16)
T14 sequence (whole entry): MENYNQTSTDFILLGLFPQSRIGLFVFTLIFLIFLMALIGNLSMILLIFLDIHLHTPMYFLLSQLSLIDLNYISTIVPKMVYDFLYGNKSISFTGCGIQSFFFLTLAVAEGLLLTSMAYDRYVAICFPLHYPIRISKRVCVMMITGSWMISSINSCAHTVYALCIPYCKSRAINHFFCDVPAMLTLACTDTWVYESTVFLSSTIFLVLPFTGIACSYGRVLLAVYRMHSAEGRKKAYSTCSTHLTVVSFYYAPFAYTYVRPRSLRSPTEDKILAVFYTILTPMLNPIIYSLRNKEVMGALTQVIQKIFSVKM
Summary of the method: as §1

OR2J2 = tested on: T15, OR2J2
T15 sequence (whole entry): T2 sequence (whole entry) with H74Y, A111T, A146V, A218T
Summary of the method: as §1

OR2J1 = tested on: OR2J1
Summary of the method: as §1

Measured: odorant receptor agonist call

CC(=O)c1c(C)c([N+](=O)[O-])c(C(C)(C)C)c([N+](=O)[O-])c1C
not listed: OR2H2 | OR2J1 L14I V182A | OR2J3 | OR2L2 (Homo sapiens) | OR2J2 | OR2J1
inactive: all other assays above

CCCCCCC=CCCC=O
not listed: OR2J2 | OR2J1
inactive: all other assays above

c1ccccc1
inactive: OR2J2 (Homo sapiens)

CCCCCCC(C)=O
inactive: OR2J2 (Homo sapiens)

CCC(=O)C(=O)CC
inactive: OR2J2 (Homo sapiens)

CCCC(=O)C(C)=O
inactive: OR2J2 (Homo sapiens)

CC1=C(O)C(=O)OC1C (stereo not drawn)
not listed: OR2J2 (Homo sapiens) | OR2J1
inactive: all other assays above

O=c1ccc2ccccc2o1
active: OR2J2 (Homo sapiens)
inactive: OR2J1 | OR2L13 (Homo sapiens) | OR2M3 (Homo sapiens)

CC(=O)OCC=C(C)C
inactive: OR2J2 (Homo sapiens)

CCCCCCCO
active: OR2J2 (Homo sapiens)

C=C(C)C1CCC(C)C(=O)C1 (stereo not drawn)
inactive: OR2J2 (Homo sapiens)

CCCCC(=O)CC
inactive: OR2J2 (Homo sapiens)

O=C1CCOc2ccccc21
inactive: OR2J2 (Homo sapiens)

CCCCOC(=O)C(C)OC(=O)CCC (stereo not drawn)
inactive: OR2J2 (Homo sapiens)

CCCCCCCCO
inactive: OR2L2 (Homo sapiens)

— the M2OR odorant receptor database
